Measured values published in paper PMC11094418 (Clinical Cancer Research, 2024).

Assays:
[1] = tested on: HCT116 KRAS-mutant colorectal cancer xenograft model; experiment: HCT116 xenograft in Balb/c nude mice; assay type: in vivo; settings: 42 days
How it was run: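 Female Balb/c nude mice aged 6–9 weeks, inoculated subcutaneously with 5 million HCT116 cells and randomized at 100–150 mm3. Groups received vehicle, oral test compound (0.5% methylcellulose + 0.1% Tween80 suspension), an i.p. chemotherapy agent in saline, or the combination for 42 days. Tumor volume and body weight were measured twice weekly. Mean ± SEM, n=7–8/group.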

[2] = phase Ib safety: onvansertib-related AEs; assay type: in vivo, human; settings: all dose levels
How it was run: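 Oral test compound was dose-escalated (3+3 design; 12, 15, 18 mg/m2) on days 1–5 and 15–19 of 28-day cycles. It was given with FOLFIRI and bevacizumab 5 mg/kg i.v. on days 1 and 15. Patients receiving ≥1 dose were evaluable. AEs were graded by NCI CTCAE v4.03, investigators assigned causality, and data were summarized descriptively.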

[3] = cited from earlier work
[4] = tested on: DLD1 isogenic KRAS^WT/G13D (KRAS MUT) and KRAS^WT/− (KRAS WT) colorectal cancer cells; experiment: proliferation assay, cell viability by CellTiterGlo; assay type: cell-based; settings: 72 hours, Fig. 1A
[5] = phase Ib pharmacokinetics, plasma, day 5 of cycle 1, LC/MS-MS; assay type: in vivo, human
How it was run: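 Oral test compound was given on days 1–5 and 15–19 of 28-day cycles with FOLFIRI/bevacizumab. Blood was drawn on cycle 1 day 5 at predose and at 1, 2, 3, 4, 8, 24, 48 and 72 h postdose. Plasma drug concentrations were measured by LC/MS-MS, and pharmacokinetic parameters were calculated from these.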

[6] = tested on: DLD1 isogenic KRAS^WT/G13D (KRAS MUT) and KRAS^WT/− (KRAS WT) colorectal cancer cells; experiment: analysis of mitotic cells by flow cytometry; assay type: cell-based; settings: 100 nmol/L, 24 hours, Fig. 1B

CCc1c2c(nc3ccc(OC(=O)N4CCC(N5CCCCC5)CC4)cc13)-c1cc3c(c(=O)n1C2)COC(=O)[C@]3(O)CC [irinotecan, reference compound]
tumor growth compared with the vehicle-treated group ([1]; intraperitoneally, 5 mg/kg, twice a week): significantly reduced tumor growth

CN1CCN(c2ccc(OC(F)(F)F)c(Nc3ncc4c(n3)-c3c(c(C(N)=O)nn3CCO)CC4)c2)CC1 [onvansertib]
G3/G4 neutropenia, patients [2]: 28% | diarrhea, patients [2]: 50% | fatigue, patients [2]: 44% | nausea, patients [2]: 50% | number of onvansertib-related G3 or G4 AEs [2]: 15 | vomiting, patients [2]: 22% | human half-life ([3]; oral): approximately 24 hours | dose-limiting toxicities (DLT) ([3]; single agent, 6, 12, and 24 mg/m^2/day for 5 out of 21 days): no dose-limiting toxicities | tumor growth compared with the vehicle-treated group ([1]; oral, 45 mg/kg, daily): significantly reduced tumor growth | cell death in DLD1 KRAS MUT cells compared with KRAS WT cells [4]: increased | AUC0–24 ([5]; 12 mg/m^2, mean ± SD): 2,020 ± 880 ng/mL.hours | Cmax ([5]; 12 mg/m^2, mean ± SD): 163 ± 82 ng/mL | Tmax ([5]; 12 mg/m^2, mean ± SD): 5.29 ± 8.32 h | t1/2 ([5]; 12 mg/m^2, mean ± SD): 13.8 ± 2.1 h | AUC0–24 ([5]; 15 mg/m^2, mean ± SD): 1,520 ± 650 ng/mL.hours | Cmax ([5]; 15 mg/m^2, mean ± SD): 169 ± 64 ng/mL | Tmax ([5]; 15 mg/m^2, mean ± SD): 1.80 ± 0.84 h | t1/2 ([5]; 15 mg/m^2, mean ± SD): 13.9 ± 4.3 h | AUC0–24 ([5]; 18 mg/m^2, mean ± SD): 2,290 ± 730 ng/mL.hours | Cmax ([5]; 18 mg/m^2, mean ± SD): 191 ± 25 ng/mL | Tmax ([5]; 18 mg/m^2, mean ± SD): 2.40 ± 1.20 h | t1/2 ([5]; 18 mg/m^2, mean ± SD): 13.8 ± 2.3 h | terminal half-life in plasma ([5]; all dose levels): around 14 hours | mitotic arrest in DLD1 KRAS MUT cells compared with KRAS WT cells [6]: increased
